Laboratory results: ChEMBL document CHEMBL1124212, “Synthesis of novel 3-substituted beta-carbolines as benzodiazepine receptor ligands: probing the benzodiazepine receptor pharmacophore” (J Med Chem, 1988)

Legend:
[1] = species: Rattus norvegicus; assay: In vitro inhibition of [3H]diazepam binding to GABA-A benzodiazepine receptor of rat cerebral cortical membrane
Outline: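 Rat cerebral cortex homogenized in 50 mM Tris-HCl, pH 7.4, spun at 20000g for 20 min at 4 °C, and washed three times. […] Nonspecific binding was measured with 10 μM flunitrazepam (final). IC50 was estimated from Hill plots.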

[2] = test system: Mus musculus; assay: Proconvulsant effect on mice 15 min after ip administration of a 10 mg/kg dose; assay type: functional; details: route intraperitoneal
Outline: (§1)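 Adult male mice (~25 g) given test drug or vehicle (0.1 mL of 20% diluted Emulphor in saline) ip at the stated dose, then challenged 15 or 120 min later with pentylenetetrazole 40 mg/kg ip (in water). Animals watched 15 min after PTZ for clonic-tonic convulsions; % convulsing recorded; at least 10 animals per dose.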

[3] = test system: Mus musculus; assay: Proconvulsant effect on mice 15 min after ip administration of a 25 mg/kg dose; assay type: functional; details: route intraperitoneal; outline: as §1
[4] = test system: Mus musculus; assay: Proconvulsant effect on mice 120 min after ip administration of a 25 mg/kg dose; assay type: functional; details: route intraperitoneal; outline: as §1
[5] = test system: Mus musculus; assay: Proconvulsant effect on mice 15 min after ip administration of a 5 mg/kg dose; assay type: functional; details: route intraperitoneal
Outline: (§2)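 Adult male mice (~25 g) were given drug ip in vehicle (20% diluted Emulphor in saline). They were challenged with pentylenetetrazole (40 mg/kg ip, in water) 15 or 120 min later. Animals were watched for 15 min for clonic-tonic convulsions, scored as % of animals convulsing, with at least 10 animals per dose.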

[6] = test system: Mus musculus; assay: Proconvulsant effect on mice 120 min after ip administration of a 10 mg/kg dose; assay type: functional; details: route intraperitoneal; outline: as §2
[7] = test system: Mus musculus; assay: Proconvulsant effect on mice 15 min after ip administration of a 20 mg/kg dose; assay type: functional; details: route intraperitoneal; outline: as §2
[8] = test system: Mus musculus; assay: Proconvulsant effect on mice 15 min after ip administration of at 1.25 mg/kg dose; assay type: functional; details: route intraperitoneal; outline: as §2
[9] = test system: Mus musculus; assay: Proconvulsant effect on mice 15 min after ip administration of a 2.5 mg/kg dose; assay type: functional; details: route intraperitoneal; outline: as §2
[10] = target: GABA-A receptor; anion channel; assay: In vitro inhibition of binding to the benzodiazepine receptor in rat cerebral cortical membrane using [3H]diazepam as radioligand; assay type: cell membranes
Outline: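 Rat cerebral cortex homogenized in 50 mM Tris-HCl, pH 7.4, spun at 20000g for 20 min at 4 °C, and washed three times. Nonspecific binding was measured with 10 μM flunitrazepam (final). IC50 was estimated from Hill plots.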

Structure (SMILES)	IC50 [10]	other results
c1ccc(CNc2cc3c(cn2)[nH]c2ccccc23)cc1		IC30 [1]: 1280 nM
CCOC(=O)c1cc2c(cn1)[nH]c1ccccc12		Convulsion [2]: 33%; Convulsion [3]: 96%; Convulsion [4]: 30%
CCOc1cc2c(cn1)[nH]c1ccccc12	24 nM	Convulsion [2]: 84%; Convulsion [5]: 50%; Convulsion [6]: 60%; Convulsion [7]: 100%; Convulsion [8]: 30%; Convulsion [9]: 40%
Clc1cc2c(cn1)[nH]c1ccccc12	45 nM	
c1ccc2c(c1)[nH]c1c2ccc2[nH]c3ccccc3c21	1920 nM	
COC(=O)c1cc2c(cn1)[nH]c1ccccc12 [BETA-CCM]	5 nM	
COC(=O)c1cc2ccccc2cn1	13200 nM	
Oc1cc2c3ccccc3nc-2c[nH]1	4000 nM	
CCCOc1cc2c(cn1)[nH]c1ccccc12	11 nM	
Cn1c2ccccc2c2c3[nH]c4ccccc4c3ncc21	1160 nM	
COc1cc2c(cn1)[nH]c1ccccc12	124 nM	
COC(=O)c1cc2c3ccccc3n(C)c2cn1	> 50000 nM	
CCOC(=O)c1cc2c(cn1)sc1ccccc12	980 nM	
O=[N+]([O-])c1cc2c3ccccc3nc-2c[nH]1	125 nM	
S=C=Nc1cc2c3ccccc3nc-2c[nH]1	8 nM	
c1ccc2c(c1)[nH]c1cnccc12 [NORHARMANE]	1620 nM	
